L major viab = reduces viability of Leishmania major promastigotes | resazurin fluorescence viability | inhibition, % at 10 µM | 200,000 compounds, 9% hits | AID 1063;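 note: promastigotes grown with compound for 44 hours at 28 °C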
Diaphorase act = counter-screen for diaphorase-based assays: diaphorase activators and chemical reducers; activation factor at 20 µM; Diaphorase/resazurin coupled assay, resorufin fluorescence, 16 min; stronger effect = higher value; 1 = vehicle wells, 0 = NADH-free wells; 190,000 compounds, 0.005% hits; AID 1229;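 active = diaphorase activity raised at least twofold by the compound at 20 µM; inactive = activation factor below 2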
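Material: Purified diaphorase enzyme from Clostridium kluyveri | Buffer or medium: 50 mM HEPES pH 7.4 with 4.542 mM MgCl2, 0.005% Tween 20 | Times: 16 min enzyme reaction, ambient temperature | Signal: Red resorufin fluorescence at 544/590 nm excitation/emission | Measure: Increased resorufin signal from activators or reducing compounds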
PfG6PD inh = PfG6PD (Plasmodium falciparum) enzyme inhibition | PfGluPho enzyme, NADPH resazurin-diaphorase fluorescence | inhibition, % at 20 µM | 350,000 compounds, 0.78% hits | AID 504690;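 active = inhibition reaching at least a set limit at 20 µM in the primary screen, cut at about 59% in these data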
Redox H2O2 prof = compounds producing H2O2 with reducing agent – biochemical, NIH compound library profiling, artefact control for MLSCN library redox annotation, primary screen. DTT-dependent redox cycling H2O2, phenol red/HRP absorbance; 100% = 100 µM peroxide control, 0% = buffer. activation, % at 10 µM. 200,000 compounds, 0.03% hits. AID 878;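 active = activation of at least 50% relative to the plate's high and low controls in the primary single-dose screen; inactive = activation below 50%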;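 note: compound incubated with DTT at 0.8 mM final as the reducing agent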
Diaphorase inh = inhibits diaphorase or chemically oxidizes, flagging diaphorase assay artifacts; diaphorase resazurin-to-resorufin fluorescence, NADH, 16 min; bacterial (C. kluyveri) enzyme, not human; inhibition, % at 20 µM; 190,000 compounds, 0.69% hits; AID 1217;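 active = primary screen inhibition at 20 µM above a set limit, cut at about 50% in these data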
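material = Clostridium kluyveri diaphorase enzyme | amount = 0.14 U/mL diaphorase, enzyme working solution | schedule = incubation 16 min, room temperature | detection = fluorescence of resorufin formed from resazurin, Ex 544/Em 590 nm | benchmarks = positive control minus NADH, DMSO neutral control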
G6PDH CS = counter-screen for G6PDH assay hits: L. mesenteroides G6PDH inhibition; Purified L. mesenteroides G6PDH, diaphorase/resazurin coupled fluorescence, 45 min; AID 1020; 200,000 compounds, 0.12% hits; inhibition, % at 5 µM
PfGluPho conf = confirmation of Plasmodium falciparum G6PD inhibitors; shares compounds with PfG6PD inh; recombinant PfGluPho, NADPH-diaphorase-resazurin fluorescence; inhibition, % at 20 µM; 2,400 compounds, 34% hits; AID 504753;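 active = inhibition of at least 50% at 20 µM in any single replicate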
Diaph ctr 10uM = diaphorase inhibition or oxidation at 10 uM NADPH; 820 compounds, 39% hits; inhibition, % at 20 µM; AID 504862; diaphorase-coupled resazurin reduction, fluorescence, NADPH 10 uM; shares compounds with PfG6PD inh;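 active = average inhibition reaching 50% or more with the compound at 20 µM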;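 note: resorufin red fluorescence formed as diaphorase reduces resazurin using NADPH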
Diaph ctr 30uM = inhibits diaphorase or oxidizes, flagging false PfG6PD hits; shares compounds with PfG6PD inh; Diaphorase/resazurin coupled assay, resorufin fluorescence, 30 uM NADPH; inhibition, % at 20 µM; 820 compounds, 29% hits; AID 504863;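 active = inhibition averaging 50% or more, tested at 20 µM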
Large screens that a line does not name were inactive (follow-up assays come after a bar, where shown). This is one part of a sample in which hits are shown more often than they occur. Cut-off read from the data, not from the text of the source, unless noted: active = inhibition above about 50%; inactive = the rest.

Cn1c(-c2ccc(F)cc2)cnc1NCc1ccccc1	none
Cc1nc2c(=O)[nH]c(=S)n(C)c2nc1C	PfG6PD inh 65.4 | PfGluPho conf inactive
Nc1ccc2nc(-c3ccccc3)c(-c3ccccc3)nc2c1	PfG6PD inh 79 (no result: L major viab, Diaphorase act, Redox H2O2 prof, Diaphorase inh, G6PDH CS) | PfGluPho conf inactive
C=CCNC(=O)CSc1ccc(Cl)cc1	none
Cc1nc(Nc2ccncc2)c2oc3ccccc3c2n1	none
Cc1cc(=O)n2[nH]c(SCc3ccccc3Cl)nc2n1	none (no result: L major viab, Diaphorase act, Redox H2O2 prof, Diaphorase inh, G6PDH CS)
CCN(CC)c1ccc(NC(=O)c2ccccc2Br)cc1S(=O)(=O)Nc1ccccc1OC	L major viab 96.7, PfG6PD inh 86.1 | PfGluPho conf 63.6 | Diaph ctr 10uM inactive | Diaph ctr 30uM inactive
CCc1c(C(=O)Nc2ccccc2)c(C)[nH]c(=S)c1C#N	PfG6PD inh 59.1 | PfGluPho conf 54.4 | Diaph ctr 10uM inactive | Diaph ctr 30uM inactive
COc1ccc(CCC(=O)Nc2ccc(N3CCOCC3)c(S(=O)(=O)Nc3ccc(OC)cc3)c2)cc1	none (no result: L major viab, Diaphorase act, Redox H2O2 prof, Diaphorase inh, G6PDH CS)
COc1ccc(C2CC(c3cccs3)=NN2C(=O)CSc2nc(=O)n3cc(C)ccc3n2)cc1 (stereo not given)	none (no result: L major viab, Diaphorase act, Redox H2O2 prof, Diaphorase inh, G6PDH CS)
CN(CC(=O)Nc1ccccc1Br)C(=O)c1ccccc1OCc1ccc(Cl)cc1	PfG6PD inh 59 (no result: L major viab, Diaphorase act, Redox H2O2 prof, Diaphorase inh, G6PDH CS) | PfGluPho conf inactive
C=CCNc1nc2c3ccccc3n(C(C)=O)c2s1	PfG6PD inh 64 | PfGluPho conf inactive
COC(=O)Cc1c(C)c2ccc(O)c(CNCc3ccc(OC)c(OC)c3)c2oc1=O	none (no result: L major viab, Diaphorase act, Redox H2O2 prof, Diaphorase inh, G6PDH CS)
COc1ccc(CCN2CC(C(=O)NCCCn3nc(C)cc3C)CCC2=O)cc1 (stereo not given)	none (no result: L major viab, Diaphorase act, Redox H2O2 prof, Diaphorase inh, G6PDH CS)
COc1cc(-c2nnc3sc(C4CCCCC4)nn23)cc(OC)c1OC	none
CCC(=O)NCCNc1ccc([N+](=O)[O-])cn1	none (no result: PfG6PD inh)
O=c1c2cc(-c3ccccc3)sc2ncn1/N=C/c1ccco1	none
COc1cccc(C(=O)Nc2nnc(SCC(=O)NC3CCCC3)s2)c1	none (no result: L major viab, Diaphorase act, Redox H2O2 prof, Diaphorase inh, G6PDH CS)
CCCCCCCCC(=O)N/N=C/c1cccc(Br)c1	PfG6PD inh 81.5 | PfGluPho conf inactive
Oc1cc2c(cc1O)C(c1ccccc1)CNCC2 (stereo not given)	none (no result: L major viab, Diaphorase act, Redox H2O2 prof, Diaphorase inh, G6PDH CS)
CCCCNc1c(-c2cccc(-c3cc(C(C)=O)cs3)c2)nc2ccc(C)cn12	PfG6PD inh 67 (no result: L major viab, Diaphorase act, Redox H2O2 prof, Diaphorase inh, G6PDH CS) | PfGluPho conf inactive
CC1=CC(=O)C=C(C)C1=NOc1ccccc1[N+](=O)[O-]	PfG6PD inh 69 | PfGluPho conf inactive
O=C(Nc1ccc(N2CCCC2)c(Cl)c1)c1ccc2c(c1)OCCO2	PfG6PD inh 67.4 (no result: Diaphorase act, Diaphorase inh, G6PDH CS) | PfGluPho conf inactive
COc1cccc(/C=N/NC(=S)Nc2cccc(S(=O)(=O)N(C)C)c2)c1	PfG6PD inh 66.7 (no result: L major viab, Diaphorase act, Redox H2O2 prof, Diaphorase inh, G6PDH CS) | PfGluPho conf inactive
COc1cc(/C=N/n2cc(-c3ccccc3)[nH]c2=S)cc(OC)c1O	PfG6PD inh 60.7 (no result: L major viab, Diaphorase act, Redox H2O2 prof, Diaphorase inh, G6PDH CS) | PfGluPho conf 52.5 | Diaph ctr 10uM inactive | Diaph ctr 30uM inactive
Cn1c(=N)n(CC(O)c2cccc3ccccc23)c2ccccc21 (stereo not given)	L major viab 101.8, PfG6PD inh 79.5 | PfGluPho conf 62.5 | Diaph ctr 10uM 62.7 | Diaph ctr 30uM 51.5
CC(=O)N(C)c1ccc(NC(=O)C(Sc2ccccc2)c2ccccc2)cc1 (stereo not given)	none
COc1cccc(C(=O)/C=C/c2ccc(N3CCCCC3)c([N+](=O)[O-])c2)c1	none
CCOC(=O)CC(NS(=O)(=O)c1ccc2[nH]c(=O)sc2c1)c1ccc(C)cc1 (stereo not given)	none (no result: L major viab, Diaphorase act, Redox H2O2 prof, Diaphorase inh, G6PDH CS)

Screens from PubChem BioAssay.
